Data on ten compounds can be found in ChEMBL document CHEMBL1140415, “Synthesis, anti-HIV activity, and metabolic stability of new alkenyldiarylmethane HIV-1 non-nucleoside reverse transcriptase inhibitors” (J Med Chem, 2005).

The structures appear in SMILES notation. pEC50, pIC50: −log10 of the molar value.

System in one series: not listed separately
The series is described as follows: In vitro hydrolytic stability in rat plasma, expressed as t1/2. The series is classed as ADME, cell-free.
Conditions: not given
Summed up:
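1,1-Diphenylethylene (2.1–5.1 mg) or benzophenone (2.1 mg) served as internal standard. Hydrolysis of the methyl ester was followed, and t1/2 is given in min ± SD from triplicate tests.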
For orientation: half-life means how long it takes for the measured level to halve. A high value points to slow decline. In the case of `COC(=O)CCC/C=C(\c1cccc(C#N)c1)c1cc(Cl)c(OC)c(C(=O)OC)c1`, the half-life came to 26.4 s.
Turning to `COC(=O)c1cc(/C(=C\CCN2CCOC2=O)c2ccc(OC)c(OC)c2)cc(C)c1OC`, the half-life was found to be 346 s.
Consider `COC(=O)c1cc(C(=CCCN2CCOC2=O)c2ccc(OC)c(OC)c2)cc(C)c1OC`, for which the half-life was found to be 47.4 s.

The target in a further series is Human immunodeficiency virus type 1 reverse transcriptase (Human immunodeficiency virus 1, UniProt Q72547). The series is described as follows: Inhibition of recombinant HIV-1 reverse transcriptase activity.
Conditions: not given
A word on the pIC50: it is the negative decadic logarithm of the IC50, by convention in mol/L. For the compound `COC(=O)CCC/C=C(/c1ccc(OC)c(OC)c1)c1cc(C)c(OC)c(C(=O)OC)c1`, the pIC50 is 7.13.
Turning to `COC(=O)CCC/C=C(\c1cc(F)cc(C(F)(F)F)c1)c1cc(Cl)c(OC)c(C(=O)OC)c1`, the pIC50 is less than 4.00.
The same measure, in the same setting: to `COc1ccc(/C(=C\CCN2CCOC2=O)c2cc(F)cc(C(F)(F)F)c2)cc1OC` belongs 4.01; to `COc1ccc(/C(=C\CCN2CCOC2=O)c2cc(F)ccc2C(F)(F)F)cc1OC`, less than 4.00; to `COC(=O)CCC/C=C(\c1cccc(C#N)c1)c1cc(Cl)c(OC)c(C(=O)OC)c1`, 6.12.
Turning to `COC(=O)c1cc(/C(=C\CCN2CCOC2=O)c2ccc(OC)c(OC)c2)cc(C)c1OC`, the pIC50 was 6.00.
As for `COC(=O)c1cc(C(=CCCN2CCOC2=O)c2ccc(OC)c(OC)c2)cc(C)c1OC`, the pIC50 was less than 4.00.
For `COC(=O)CCC/C=C(\c1cc(F)cc(C(F)(F)F)c1)c1cc(C)c2onc(OC)c2c1`, the pIC50 is 6.05.
Still for that read-out and setting: with `COC(=O)CCC/C=C(\c1cc(F)cc(C(F)(F)F)c1)c1cc(C)c(OC)c(C(=O)OC)c1` the figure was less than 4.00.

System in another series: not listed separately
The series is described as follows: In vitro hydrolytic stability in rat plasma, expressed as t1/2; Not hydrolyzed. In kind it is ADME, cell-free.
Conditions: not given
Summed up:
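Compounds (4.3–9.3 mg) were incubated in rat plasma in vitro. 1,1-Diphenylethylene (2.1–5.1 mg) or benzophenone (2.1 mg) served as internal standard. Hydrolysis of the methyl ester was followed, and t1/2 is given in min ± SD from triplicate tests.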
As to `COc1ccc(/C(=C\CCN2CCOC2=O)c2cc(F)cc(C(F)(F)F)c2)cc1OC`, the T1/2 result was “Not hydrolyzed”.
Consider `COc1ccc(/C(=C\CCN2CCOC2=O)c2cc(F)ccc2C(F)(F)F)cc1OC`, for which the T1/2 entry is “Not hydrolyzed”.

The subject of a further series is MT4. The series is described as follows: Cytotoxic concentration against mock infected in MT-4 cells. The series is classed as functional. To be noted: Homo sapiens. Summed up: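 Uninfected (mock-infected) MT-4 cells, run alongside the MTT antiviral assay. Triplicate tests.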
As a reminder, the CC50 is the concentration giving 50% cytotoxicity. A lower CC50 goes with greater toxicity to the cells. In turn, `COc1ccc(/C(=C\CCN2CCOC2=O)c2cc(F)cc(C(F)(F)F)c2)cc1OC` returned a CC50 of 18.5 µM.
For the compound `COC(=O)CCC/C=C(\c1cccc(C#N)c1)c1cc(Cl)c(OC)c(C(=O)OC)c1`, the CC50 is 213 µM.
With `COC(=O)c1cc(/C(=C\CCN2CCOC2=O)c2ccc(OC)c(OC)c2)cc(C)c1OC`, it took 1.05 µM to reach half-maximal cytotoxicity (CC50).
Still for that read-out and setting: to `COC(=O)c1cc(C(=CCCN2CCOC2=O)c2ccc(OC)c(OC)c2)cc(C)c1OC` belongs 82.5 µM.
`COC(=O)CCC/C=C(\c1cc(F)cc(C(F)(F)F)c1)c1cc(C)c(OC)c(C(=O)OC)c1` returned a CC50 of 5.7 µM.

Another series relates to CEM-SS. Briefly: Cytotoxic concentration against mock infected in CEM-SS cells. To be noted: Homo sapiens. The series is classed as functional. Summed up:
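Mock-infected CEM-SS cells, tested alongside the HIV-1 RF cytoprotection (MTS) assay. Data come from triplicate tests.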
Turning to `COC(=O)CCC/C=C(/c1ccc(OC)c(OC)c1)c1cc(C)c(OC)c(C(=O)OC)c1`, half-maximal cytotoxicity (CC50) was put at 1.14 µM.
On the same count and under the same terms, with `COC(=O)CCC/C=C(\c1cc(F)cc(C(F)(F)F)c1)c1cc(Cl)c(OC)c(C(=O)OC)c1` the figure was 16.1 µM; with `COc1ccc(/C(=C\CCN2CCOC2=O)c2cc(F)cc(C(F)(F)F)c2)cc1OC`, 14.5 µM; with `COc1ccc(/C(=C\CCN2CCOC2=O)c2cc(F)ccc2C(F)(F)F)cc1OC`, 26.7 µM.
Same read-out and setting: to `COC(=O)CCC/C=C(\c1cccc(C#N)c1)c1cc(Cl)c(OC)c(C(=O)OC)c1` belongs 20.2 µM.
`COC(=O)c1cc(/C(=C\CCN2CCOC2=O)c2ccc(OC)c(OC)c2)cc(C)c1OC`: the CC50 came out at 0.49 µM.
In the case of `COC(=O)c1cc(C(=CCCN2CCOC2=O)c2ccc(OC)c(OC)c2)cc(C)c1OC`, the CC50 was 4.79 µM.
As for `COC(=O)CCC/C=C(\c1cc(F)cc(C(F)(F)F)c1)c1cc(C)c(OC)c(C(=O)OC)c1`, the cytotoxic concentration (CC50) is greater than 5 µM.

The test system of the next series is Human immunodeficiency virus 2. Briefly: In vitro anti-HIV activity against HIV-2ROD infected in MT-4 cells using MTT assay. In kind it is functional, organism-based. To be noted: Human immunodeficiency virus 2, MT4. A digest of the protocol: (§1)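 MT-4 cells infected with HIV-1 strain IIIB or HIV-2 strain ROD. Protection from viral cytopathicity was read by MTT. Triplicate tests.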
(Tetrazolium assays rely on reduction of a dye to a coloured formazan, in cell work by metabolically active cells.)
For orientation: pEC50 means the EC50 on a negative log10 scale, so that one unit is a factor of ten. A lower pEC50 goes with a high EC50. In turn, `COc1ccc(/C(=C\CCN2CCOC2=O)c2cc(F)cc(C(F)(F)F)c2)cc1OC` had a pEC50 of less than 4.87.
As to `COC(=O)c1cc(/C(=C\CCN2CCOC2=O)c2ccc(OC)c(OC)c2)cc(C)c1OC`, the pEC50 is less than 5.98.
The same measure, in the same setting: to `COC(=O)c1cc(C(=CCCN2CCOC2=O)c2ccc(OC)c(OC)c2)cc(C)c1OC` belongs less than 4.45; to `COC(=O)CCC/C=C(\c1cc(F)cc(C(F)(F)F)c1)c1cc(C)c(OC)c(C(=O)OC)c1`, less than 5.23.

The next series relates to Human immunodeficiency virus 1. Briefly: In vitro anti-HIV activity against HIV-1 IIIB infected in MT-4 cells using MTT assay. To be noted: Human immunodeficiency virus 1, MT4. The series is classed as functional, organism-based. Summed up: as §1
On to `COc1ccc(/C(=C\CCN2CCOC2=O)c2cc(F)cc(C(F)(F)F)c2)cc1OC`, for which the pEC50 is less than 4.73.
In turn, `COC(=O)CCC/C=C(\c1cccc(C#N)c1)c1cc(Cl)c(OC)c(C(=O)OC)c1` gave a pEC50 of 5.07.
`COC(=O)c1cc(/C(=C\CCN2CCOC2=O)c2ccc(OC)c(OC)c2)cc(C)c1OC` had a negative-log EC50 (pEC50) of less than 5.98.
Take `COC(=O)c1cc(C(=CCCN2CCOC2=O)c2ccc(OC)c(OC)c2)cc(C)c1OC`: the pEC50 is less than 4.47.
On to `COC(=O)CCC/C=C(\c1cc(F)cc(C(F)(F)F)c1)c1cc(C)c(OC)c(C(=O)OC)c1`, for which the pEC50 was less than 5.26.

For a further series, the system named is Human immunodeficiency virus 1. The series is described as follows: In vitro anti-HIV activity against HIV-1RF infected in CEM-SS cells using MTS cytoprotection assay. In kind it is functional, organism-based. The settings on record: Human immunodeficiency virus 1, CEM-SS.
The compound `COC(=O)CCC/C=C(/c1ccc(OC)c(OC)c1)c1cc(C)c(OC)c(C(=O)OC)c1` had a pEC50 of 6.68.
The same measure, in the same setting: with `COC(=O)c1cc(C(=CCCN2CCOC2=O)c2cc(Br)c(OC)c(C(=O)OC)c2)cc(Br)c1OC` the figure was 7.70; with `COC(=O)CCC/C=C(\c1cc(F)cc(C(F)(F)F)c1)c1cc(Cl)c(OC)c(C(=O)OC)c1`, less than 4.00; with `COc1ccc(/C(=C\CCN2CCOC2=O)c2cc(F)cc(C(F)(F)F)c2)cc1OC`, less than 4.00.
`COc1ccc(/C(=C\CCN2CCOC2=O)c2cc(F)ccc2C(F)(F)F)cc1OC` showed a pEC50 of less than 4.00.
In turn, `COC(=O)CCC/C=C(\c1cccc(C#N)c1)c1cc(Cl)c(OC)c(C(=O)OC)c1` had a pEC50 of 5.15.
With `COC(=O)c1cc(/C(=C\CCN2CCOC2=O)c2ccc(OC)c(OC)c2)cc(C)c1OC`, the pEC50 is less than 4.00.
Still for that read-out and setting: to `COC(=O)c1cc(C(=CCCN2CCOC2=O)c2ccc(OC)c(OC)c2)cc(C)c1OC` belongs less than 4.00; to `COC(=O)CCC/C=C(\c1cc(F)cc(C(F)(F)F)c1)c1cc(C)c(OC)c(C(=O)OC)c1`, less than 5.30.
